# Only some compounds are listed: those with a hit (about 4.3% of all), similar ones and a draw of the others.
# APP 5'UTR act = activators of APP 5'UTR luciferase reporter, primary screen, SH-SY5Y cells; SH-SY5Y APP 5'UTR luciferase reporter, luminescence; zero percent = DMSO vehicle wells; activation, % at 2 µM; hit rate 1% among 190,000;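 active = activation above a set limit, based on mean plus 3 SD of controls, cut at about 140% in these data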
# STAT1 activator = STAT1 signaling activators, primary screen, cell-based, HTS, luciferase reporter | NIH 3T3 STAT1-luciferase reporter, IFN-gamma, luminescence; 100% = IFN-gamma alone, no compound | activation (% of control), % at 5.5 µM | hit rate 2.6% among 200,000 | AID 932, 2007;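 active = activation above the screen-wide mean activation plus 3 SD, cut at about 130% in these data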;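 note: raw ratio to IFN-gamma control signal so 100% means no change and 0% no light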
# NF-kB expr up = activators of NF-kB expression in neurons, primary screen, cell-based, HTS; fold change at 12.5 µM; hit rate 1.6% among 190,000; AID 1239, 2008; human neuronal cells, NF-kB reporter expression; active compounds read high; in the data active = fold change above about 3.3
# FLuc stim CS = FLuc activators, initial screening, artefact control for FLuc-dependent activation tests, biochemical, ATPlite luminescence | Luciferin 4-monooxygenase (Photinus pyralis), P08659 | 200,000 tested, under 10 active | ATPlite luciferase biochemical, 10 min; 0 = ATP-free wells, 1 = DMSO control | activation factor at 10 µM;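 active = luciferase activation factor, scaled between plate controls, of at least 2 with compound at 10 µM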
#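 Assay system: Luciferase/luciferin detection reagent, cell-free biochemical luciferase assay / Read-out: luciferase activation / Benchmarks: No-ATP low control, compound-free enzyme-plus-ATP high control / Medium: PBS buffer for ATP / Detection: luminescence measurement of luciferase light output / Schedule: 10 min at ambient temperature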
# FLuc inh counter = firefly luciferase enzyme inhibitors, primary screen, artefact control for luciferase-based inhibitor screens, biochemical, luminescence, ATPLite. 10 min. Luciferin 4-monooxygenase (Photinus pyralis), P08659. hit rate 1.5% among 200,000. inhibition, % at 10 µM. AID 1006, 2008;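 active = inhibition above about 50% when tested at 10 µM, limit read from the data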
# sdo1 growth = growth rescue of sdo1-depleted yeast, primary screen, S. cerevisiae, bone marrow failure model; S. cerevisiae sdo1-depleted JHY4D growth rescue, OD600 30 h; active compounds read high; pdr5 snq2 efflux-pump mutant strain; z-score at 10 µM; hit rate 0.21% among 140,000; AID 817, 2007;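 active = z-score above 3 at both the 24 hr and the 30 hr optical density reads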;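 note: z-score against mean and SD of all compound wells on the same plate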
# STAT1 act conf = STAT1 signaling activators, confirmation, cell-based, HTS, luciferase reporter; hit rate 97% among 1,200; shares compounds with STAT1 activator; NIH 3T3 STAT1-luciferase reporter, IFN-gamma potentiation, luminescence; 100% = IFN-gamma EC80 alone, no compound; AID 1262, 2008; activation (% of control), % at 5.7 µM;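 active = activation above a set limit carried over from the earlier primary STAT1 screen, cut at about 140% in these data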;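 note: simple ratio to median IFN-gamma plus DMSO wells so 0% means no light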
# NFkB act STAT1ct = NF-kB reporter activators, TNF-alpha stimulated, counter-screen for STAT1 activator project, cell-based, HEK293T, luciferase luminescence; shares compounds with STAT1 activator; 100% = TNF-alpha with vehicle only; activation (% of control), % at 5.7 µM; hit rate 43% among 1,200; AID 1306, 2008;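 active = activation above the mean of solvent-only control wells plus 3 SD, set per campaign, cut at about 130% in these data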;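 note: TNF-alpha given at a submaximal dose yielding about 80% of full reporter signal; values are well signal over median control so 100% means no change and 0% no light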
# STAT3 act STAT1c = STAT3 reporter activation by STAT1 hits, confirmation, counter-screen for STAT1 activator project, U3A cells, luciferase, luminescence. shares compounds with STAT1 activator. hit rate 46% among 1,200. activation (% of control), % at 5.7 µM. IL-6; cells lack STAT1; 100 = IL-6 alone, no compound effect. AID 1316, 2008;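 active = activation above the solvent-only control well mean plus 3 SD, set per plate batch, cut at about 110% in these data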;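 note: 0% = no luminescence and 100% = median IL-6 plus DMSO wells; higher means more STAT3 reporter activation so hits are non-selective activators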
# Active calls of the source: *; / = no result given.
SMILES,APP 5'UTR act,STAT1 activator,NF-kB expr up,FLuc stim CS,FLuc inh counter,sdo1 growth,STAT1 act conf,NFkB act STAT1ct,STAT3 act STAT1c
CN(C)c1ccc(/C=C/c2nnnn2-c2ccccc2)cc1,132,172*,3.9*,0.9,10,-0.64,187*,134*,118*
CSC1=N/C(=C\c2ccc(C)s2)C(=O)S1,2,102,1.1,0.8,23,-0.87,/,/,/
C=CCNc1nc(-c2ccc([N+](=O)[O-])cc2)cs1,72,151*,4*,0.7,29,2.6,194*,136*,88
CNc1nc(Nc2ccc(Br)cc2)nc(N)c1[N+](=O)[O-],94,116,1.3,1,-4,1.5,/,/,/
N#Cc1c(-c2cccs2)cc(C2CC2)nc1SCC(N)=O,-11,106,1.2,1,-3,-1.7,/,/,/
Cc1cc(C(=O)CSc2ncccn2)c(C)n1-c1cccc(F)c1,162*,172*,3.3,0.5,54*,-0.54,191*,126,111*
OCCC1CN(Cc2cccn2-c2cccnc2)CCN1Cc1ccccc1 (stereo unspecified),11,95,1.2,1.1,-6,/,/,/,/
CC(=O)N1N=C(c2ccc(C)cc2)OC1c1ccc(C(C)C)cc1 (stereo unspecified),116,166*,4.3*,1,0,0.36,217*,146*,146*
CCC(C)(C(=O)Nc1ccccc1C)N(C(=O)CNC(C)=O)c1ccccc1C (stereo unspecified),6,97,1.2,1.1,-6,0.45,/,/,/
COc1ccc(NC(=O)/C(Cl)=C(/Cl)S(=O)Cc2ccccc2)cn1 (stereo unspecified),/,204*,0.18,1,-2,-2.5,336*,48,105
CC(=O)Nc1cccc(/C(C)=N/Nc2nc3ccccc3s2)c1,160*,198*,1.1,0.9,5,/,200*,139*,122*
COc1ccc(C)cc1NC(=O)C1CCCN(S(=O)(=O)c2cnc[nH]2)C1 (stereo unspecified),-10,100,1,1,-4,1.2,/,/,/
CCOc1ccc(C(=O)Nc2ccc(NC(=S)NC(=O)CC)cc2)cc1Cl,6,96,1.3,1,-4,-0.33,/,/,/
O=[N+]([O-])c1cccnc1NCCc1ccccc1,76,151*,2.3,1,2,/,163*,129,117*
Cc1ccc(-c2nc3cc(NC(=O)C(C)C)ccc3o2)cc1,147*,188*,2.9,0.6,42,-0.26,321*,126,104
CCOc1ccc(C(=O)Nc2ccc(Cl)cn2)cc1Cl,153*,158*,4.9*,1,5,-1.4,188*,137*,99
CN=C1SC(C(=O)Nc2ccccc2Cl)CC(=O)N1c1ccc(OC(F)(F)Cl)cc1 (stereo unspecified),38,94,1.1,1,0,/,/,/,/
COc1ccccc1/C=C/C(=O)c1c2c(c(C)[nH]c1=O)CCCC2,11,77,1.8,1.1,-5,-0.06,/,/,/
CCC(=O)Nc1cccc(NC(=S)NC(=O)c2cc3ccccc3o2)c1,153*,157*,0.99,0.7,28,/,235*,122,111*
COc1cc(CN(C)CCc2ccccc2)ccc1OCc1ccccc1,-4,99,1.1,1,0,-0.39,/,/,/
Cc1nc2cc(NC(=O)Nc3ccc(Br)cc3)ccc2o1,154*,162*,2.9,0.6,43,/,209*,135*,103

# Compound activity (PubChem)
